In ChEMBL document CHEMBL3124917, “Design, synthesis, and biological evaluation of deuterated C-aryl glycoside as a potent and long-acting renal sodium-dependent glucose cotransporter 2 inhibitor for the treatment of type 2 diabetes” (J Med Chem, 2014):

Key:
[1] = Cmax in Sprague-Dawley rat at 1 mg/kg, po by LC-MS/MS analysis; type: ADME, organism-based; design: dose 1 mg/kg, route oral; conditions: in vivo
In short: (§1)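 Male Sprague-Dawley rats, n = 4 per group, overnight-fasted. Oral gavage of 3 or 1 mg/kg in 30% PEG400; i.v. arm at 1 mg/kg. Orbital plexus blood taken under ether at 0.083–24 h; plasma deproteinized and assayed by LC-MS/MS. Noncompartmental parameters derived; mean ± SD reported.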

Rattus norvegicus [2] = assay: Antidiabetic activity in Sprague-Dawley rat assessed as urinary glucose excretion at 1 mg/kg, po administered 1 hr prior to glucose challenge measured after 1 to 4 hrs relative to dapagliflozin; type: functional, Urine
In short: (§2)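 Overnight-fasted Sprague-Dawley rats, n = 3 per group, dosed 1 mg/kg by oral gavage in 30% PEG400; controls received vehicle. Oral glucose (2 g/kg, 10 mL/kg) given 1 h post-dose. Urine collected in metabolic cages at 0–4 and 4–24 h, glucose measured on a biochemistry analyzer. Expressed as % of reference positive control; mean ± SD.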

[3] = Clearance in Sprague-Dawley rat at 1 mg/kg, iv by LC-MS/MS analysis; type: ADME, organism-based; design: dose 1 mg/kg, route intravenous; conditions: in vivo; in short: as §1
Canis familiaris [4] = assay: Antidiabetic activity in Beagle dog assessed as urinary glucose excretion at 0.03 mg/kg, po administered 1 hr prior to glucose challenge measured after 1 to 8 hrs relative to dapagliflozin; type: functional, Canis lupus familiaris, Urine
In short: (§3)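 Overnight-fasted beagle dogs, n = 3 per group, given 0.03 mg/kg orally by gavage in 10% PEG400; vehicle controls received 10% PEG400. Oral glucose (2 g/kg, 5 mL/kg) given 1 h post-dose. Urine collected in metabolic cages at 0–8 and 8–24 h, glucose read on a biochemistry analyzer. Expressed as % of reference positive control; mean ± SD.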

[5] = Half life in Sprague-Dawley rat at 1 mg/kg, iv by LC-MS/MS analysis; type: ADME, organism-based; design: dose 1 mg/kg, route intravenous; conditions: in vivo; in short: as §1
[6] = Half life in Sprague-Dawley rat at 1 mg/kg, po by LC-MS/MS analysis; type: ADME, organism-based; design: dose 1 mg/kg, route oral; conditions: in vivo; in short: as §1
[7] = AUC (0 to infinity) in Sprague-Dawley rat at 1 mg/kg, po by LC-MS/MS analysis; type: ADME, organism-based; design: time infinity, dose 1 mg/kg, route oral; conditions: plasma; in short: as §1
[8] = Drug metabolism in Sprague-Dawley rat assessed as compound remaining at 50 mg/kg, po after 5 days by HPLC analysis; type: ADME, organism-based; design: dose 50 mg/kg, route oral; conditions: in vivo, read-out: Drug metabolism
[9] = AUC (0 to infinity) in Sprague-Dawley rat at 1 mg/kg, iv by LC-MS/MS analysis; type: ADME, organism-based; design: time infinity, dose 1 mg/kg, route intravenous; conditions: plasma; in short: as §1
Rattus norvegicus [10] = assay: Antidiabetic activity in Sprague-Dawley rat assessed as urinary glucose excretion at 1 mg/kg, po administered 1 hr prior to glucose challenge measured after 4 to 24 hrs relative to dapagliflozin; type: functional, Urine; in short: as §2
[11] = Oral bioavailability in Sprague-Dawley rat at 1 mg/kg by LC-MS/MS analysis; type: ADME, organism-based; conditions: in vivo; in short: as §1
Canis familiaris [12] = assay: Antidiabetic activity in Beagle dog assessed as urinary glucose excretion at 0.03 mg/kg, po administered 1 hr prior to glucose challenge measured after 8 to 24 hrs relative to dapagliflozin; type: functional, Canis lupus familiaris, Urine
In short: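 Overnight-fasted beagle dogs, n = 3 per group, given 0.03 mg/kg orally by gavage in 10% PEG400; vehicle controls received 10% PEG400. Oral glucose (2 g/kg, 5 mL/kg) given 1 h post-dose. Expressed as % of reference positive control; mean ± SD.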

Canis familiaris [13] = assay: Antidiabetic activity in Beagle dog assessed as urinary glucose excretion at 0.03 mg/kg, po administered 1 hr prior to glucose challenge measured after 1 to 24 hrs relative to dapagliflozin; type: functional, Canis lupus familiaris, Urine; in short: as §3
[14] = Tmax in Sprague-Dawley rat at 1 mg/kg, po by LC-MS/MS analysis; type: ADME, organism-based; design: dose 1 mg/kg, route oral; conditions: in vivo; in short: as §1
[15] = AUC (0 to infinity) in Sprague-Dawley rat at 3 mg/kg, po by LC-MS/MS analysis; type: ADME, organism-based; design: time infinity, dose 3 mg/kg, route oral; conditions: plasma; in short: as §1
Rattus norvegicus [16] = assay: Antidiabetic activity in Sprague-Dawley rat assessed as urinary glucose excretion at 1 mg/kg, po administered 1 hr prior to glucose challenge measured after 1 to 24 hrs relative to dapagliflozin; type: functional, Urine; in short: as §2
[17] = target: T1, Sodium/glucose cotransporter 1 (Homo sapiens, UniProt P13866); assay: Inhibition of full length human SGLT1 assessed as methyl-alpha-D-[U-14C]glucopyranoside uptake after 2 hrs by cell-based topcount scintillation counting analysis
T1 sequence (P13866 whole entry): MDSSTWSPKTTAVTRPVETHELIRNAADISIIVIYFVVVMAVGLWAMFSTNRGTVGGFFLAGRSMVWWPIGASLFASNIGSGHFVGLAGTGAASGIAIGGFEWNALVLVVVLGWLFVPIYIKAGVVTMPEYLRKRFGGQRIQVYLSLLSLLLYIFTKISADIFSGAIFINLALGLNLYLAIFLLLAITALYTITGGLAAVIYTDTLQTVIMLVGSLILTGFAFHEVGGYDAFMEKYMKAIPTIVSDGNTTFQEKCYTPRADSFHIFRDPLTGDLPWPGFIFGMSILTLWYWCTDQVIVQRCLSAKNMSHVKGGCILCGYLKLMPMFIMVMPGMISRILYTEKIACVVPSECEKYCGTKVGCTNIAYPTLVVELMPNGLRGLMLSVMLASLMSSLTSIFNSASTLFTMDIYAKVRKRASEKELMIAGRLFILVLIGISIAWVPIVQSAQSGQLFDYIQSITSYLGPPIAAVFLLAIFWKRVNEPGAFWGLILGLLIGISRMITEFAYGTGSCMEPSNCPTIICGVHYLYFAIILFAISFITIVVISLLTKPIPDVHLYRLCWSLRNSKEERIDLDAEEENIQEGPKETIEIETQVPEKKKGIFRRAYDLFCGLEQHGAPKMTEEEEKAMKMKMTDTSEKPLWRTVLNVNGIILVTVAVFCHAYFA

Rattus norvegicus [18] = assay: Antidiabetic activity in Sprague-Dawley rat assessed as reduction in blood glucose AUC at 10 mg/kg, po administered 1 hr prior to glucose challenge measured after 60 to 120 mins by oral glucose tolerance test relative to control; type: functional; design: scale not given: the % may be the effect or the level left
In short: (§4)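 Overnight-fasted male Sprague-Dawley rats, n = 5 per group, dosed orally at 0.1, 0.3, 1, 3 or 10 mg/kg in 30% PEG400 1 h before oral glucose challenge (20%, 2 g/kg). Blood glucose measured by glucometer from −60 to 120 min.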

Rattus norvegicus [19] = assay: Antidiabetic activity in Sprague-Dawley rat assessed as reduction in blood glucose AUC at 3 mg/kg, po administered 1 hr prior to glucose challenge measured after 60 to 120 mins by oral glucose tolerance test relative to control; type: functional; design: scale not given: the % may be the effect or the level left; in short: as §4
Rattus norvegicus [20] = assay: Antidiabetic activity in Sprague-Dawley rat assessed as reduction in blood glucose AUC at 1 mg/kg, po administered 1 hr prior to glucose challenge measured after 60 to 120 mins by oral glucose tolerance test relative to control; type: functional; design: scale not given: the % may be the effect or the level left; in short: as §4
[21] = target: T2, Sodium/glucose cotransporter 2 (Homo sapiens, UniProt P31639); assay: Inhibition of full length human SGLT2 assessed as methyl-alpha-D-[U-14C]glucopyranoside uptake after 1.5 hrs by cell-based topcount scintillation counting analysis
T2 sequence (P31639 whole entry): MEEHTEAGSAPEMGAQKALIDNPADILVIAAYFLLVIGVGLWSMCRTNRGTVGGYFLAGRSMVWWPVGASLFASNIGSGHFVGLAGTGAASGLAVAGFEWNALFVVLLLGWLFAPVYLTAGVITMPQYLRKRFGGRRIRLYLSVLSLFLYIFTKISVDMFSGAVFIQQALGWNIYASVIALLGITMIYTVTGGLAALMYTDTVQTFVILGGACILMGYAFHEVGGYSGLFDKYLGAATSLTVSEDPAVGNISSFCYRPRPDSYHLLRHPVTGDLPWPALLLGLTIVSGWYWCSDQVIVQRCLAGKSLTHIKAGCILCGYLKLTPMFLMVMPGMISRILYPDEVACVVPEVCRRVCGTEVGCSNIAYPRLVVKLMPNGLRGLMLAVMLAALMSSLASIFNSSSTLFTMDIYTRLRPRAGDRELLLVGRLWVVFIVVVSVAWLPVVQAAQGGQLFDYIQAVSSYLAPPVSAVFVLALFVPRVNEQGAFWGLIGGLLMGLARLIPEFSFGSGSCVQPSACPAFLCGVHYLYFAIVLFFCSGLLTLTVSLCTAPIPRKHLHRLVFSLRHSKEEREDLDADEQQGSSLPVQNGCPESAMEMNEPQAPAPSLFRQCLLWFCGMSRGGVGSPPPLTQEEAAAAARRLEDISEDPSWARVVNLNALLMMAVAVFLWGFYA

Rattus norvegicus [22] = assay: Antidiabetic activity in Sprague-Dawley rat assessed as reduction in blood glucose AUC at 0.3 mg/kg, po administered 1 hr prior to glucose challenge measured after 60 to 120 mins by oral glucose tolerance test relative to control; type: functional; design: scale not given: the % may be the effect or the level left; in short: as §4
Rattus norvegicus [23] = assay: Antidiabetic activity in Sprague-Dawley rat assessed as reduction in blood glucose AUC at 0.1 mg/kg, po administered 1 hr prior to glucose challenge measured after 60 to 120 mins by oral glucose tolerance test relative to control; type: functional; design: scale not given: the % may be the effect or the level left; in short: as §4

| SMILES | Cmax [1] | Activity (Rattus norvegicus [2]) | clearance [3] | Activity (Canis familiaris [4]) | half-life [5] | half-life [6] | AUC(0-inf) [7] | remaining at 120 h [8] | AUC(0-inf) [9] | Activity (Rattus norvegicus [10]) | bioavailability [11] | Activity (Canis familiaris [12]) | Activity (Canis familiaris [13]) | Tmax [14] | AUC(0-inf) [15] | Activity (Rattus norvegicus [16]) | IC50 [17] | IC50 [21] | also measured |
| --- | --- | --- | --- | --- | --- | --- | --- | --- | --- | --- | --- | --- | --- | --- | --- | --- | --- | --- | --- |
| COc1ccc(Cc2cc([C@@H]3O[C@H](CO)[C@@H](O)[C@H](O)[C@H]3O)ccc2Cl)cc1 | 165 ng/mL | 233 mg | 14 mL/min/kg | 3620 mg | 2.09 h | 3.23 h | 943 ng·h/mL | 73% | 1220 ng·h/mL | 1660 mg | 77% | 10900 mg | 14500 mg | 1.75 h | 5350 ng·h/mL | 1890 mg |  |  |  |
| [2H]C([2H])([2H])Oc1ccc(Cc2cc([C@@H]3O[C@H](CO)[C@@H](O)[C@H](O)[C@H]3O)ccc2Cl)cc1 | 257 ng/mL | 251 mg | 12.7 mL/min/kg | 3480 mg | 2.69 h | 3.5 h | 1020 ng·h/mL | 87% | 1330 ng·h/mL | 1980 mg | 76.3% | 11200 mg | 14700 mg | 1.56 h | 7000 ng·h/mL | 2230 mg | 900 nM | 2.5 nM | Activity (Rattus norvegicus [18]): 5%; Activity (Rattus norvegicus [19]): 21.6%; Activity (Rattus norvegicus [20]): 26.7%; Activity (Rattus norvegicus [22]): 20.7%; Activity (Rattus norvegicus [23]): 18.6% |
| [2H]C([2H])(C)Oc1ccc(Cc2cc([C@@H]3O[C@H](CO)[C@@H](O)[C@H](O)[C@H]3O)ccc2Cl)cc1 |  | 119 mg |  |  |  |  |  |  |  | 2310 mg |  |  |  |  | 20900 ng·h/mL | 2430 mg |  |  |  |
| [2H]C([2H])(c1ccc(OC([2H])([2H])C([2H])([2H])[2H])cc1)c1cc([C@@H]2O[C@H](CO)[C@@H](O)[C@H](O)[C@H]2O)ccc1Cl |  | 137 mg |  | 4360 mg |  |  |  |  |  | 1940 mg |  | 11000 mg | 15400 mg |  | 22400 ng·h/mL | 2080 mg |  |  |  |
| [2H]C([2H])([2H])Oc1ccc(C([2H])([2H])c2cc([C@]3([2H])O[C@H](CO)[C@@H](O)[C@H](O)[C@H]3O)ccc2Cl)cc1 |  | 166 mg |  |  |  |  |  |  |  | 1480 mg |  |  |  |  |  | 1650 mg | 7000 nM | 6.8 nM |  |
